Experimental data as given in ChEMBL document CHEMBL6083196, “Synthesis and cytotoxic activity of madecassic acid-silybin conjugate compounds in liver cancer cells” (2024).

Legend:
HepG2 [1] = assay: Induction of apoptosis in human HepG2 cells assessed as viable cells incubated for 24 hrs by Annexin V-FITC/PI staining based flow cytometry (reference value: 88.62 %); type: functional
HepG2 [2] = assay: Induction of apoptosis in human HepG2 cells assessed as early apoptotic cells incubated for 24 hrs by Annexin V-FITC/PI staining based flow cytometry (reference value: 2.98 %); type: functional
HepG2 [3] = assay: Induction of apoptosis in human HepG2 cells assessed as necrotic cells incubated for 24 hrs by Annexin V-FITC/PI staining based flow cytometry (reference value: 5.34 %); type: functional
HepG2 [4] = assay: Induction of apoptosis in human HepG2 cells assessed as late apoptotic cells incubated for 24 hrs by Annexin V-FITC/PI staining based flow cytometry (reference value: 3.06 %); type: functional
HepG2 [5] = assay: Induction of apoptosis in human HepG2 cells assessed as fold change in caspase-3 level at 0.5 uM incubated for 1 hr by colorimetric assay relative to control
HepG2 [6] = assay: Induction of apoptosis in human HepG2 cells assessed as fold change in caspase-3 level at 0.5 uM incubated for 24 hrs by colorimetric assay relative to control
HepG2 [7] = assay: Induction of apoptosis in human HepG2 cells assessed as fold change in caspase-3 level at 0.5 uM incubated for 6 hrs by colorimetric assay relative to control
HepG2 [8] = assay: Induction of apoptosis in human HepG2 cells assessed as viable cells at 3 times GI50 incubated for 24 hrs by Annexin V-FITC/PI staining based flow cytometry (reference value: 88.62 %); type: functional
HepG2 [9] = assay: Induction of apoptosis in human HepG2 cells assessed as fold change in caspase-3 level at 3 times GI50 incubated for 1 hr by colorimetric assay relative to control; type: functional
Procedure, shortened: (§1)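 Lysates taken from HepG2 cells 1, 6 or 24 h after treatment at 0.3×, 1× or 3× GI50. Lysis on ice for 10 min, then 10 000 × g spin; protein measured by Bradford. 80 μg protein incubated with DTT and DEVD-pNA substrate for 1 h at 37 °C, in triplicate; absorbance read at 405 nm. Result expressed as fold change versus untreated cells. Camptothecin 0.5 μM as control; mean and SE reported.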

HepG2 [10] = assay: Induction of apoptosis in human HepG2 cells assessed as fold change in caspase-3 level at GI50 incubated for 24 hrs by colorimetric assay relative to control; type: functional; procedure, shortened: as §1
HepG2 [11] = assay: Induction of cell cycle arrest in human HepG2 cells assessed as accumulation at S phase at 3 times IC50 incubated for 24 hrs by PI staining based flow cytometry (reference value: 46.83 %); type: functional
HepG2 [12] = assay: Induction of apoptosis in human HepG2 cells assessed as early apoptotic cells at GI50 incubated for 24 hrs by Annexin V-FITC/PI staining based flow cytometry (reference value: 2.98 %); type: functional
HepG2 [13] = assay: Induction of cell cycle arrest in human HepG2 cells assessed as accumulation at G2/M phase at IC50 incubated for 24 hrs by PI staining based flow cytometry (reference value: 27.69 %); type: functional
HepG2 [14] = assay: Induction of cell cycle arrest in human HepG2 cells assessed as accumulation at G0/G1 phase at 3 times IC50 incubated for 24 hrs by PI staining based flow cytometry (reference value: 24.63 %); type: functional
HepG2 [15] = assay: Induction of cell cycle arrest in human HepG2 cells assessed as accumulation at G0/G1 phase at IC50 incubated for 24 hrs by PI staining based flow cytometry (reference value: 24.63 %); type: functional
HepG2 [16] = assay: Induction of cell cycle arrest in human HepG2 cells assessed as accumulation at S phase at IC50 incubated for 24 hrs by PI staining based flow cytometry (reference value: 46.83 %); type: functional
HepG2 [17] = assay: Induction of cell cycle arrest in human HepG2 cells assessed as accumulation at G2/M phase at 3 times IC50 incubated for 24 hrs by PI staining based flow cytometry (reference value: 27.69 %); type: functional
HepG2 [18] = assay: Induction of apoptosis in human HepG2 cells assessed as necrotic cells at GI50 incubated for 24 hrs by Annexin V-FITC/PI staining based flow cytometry (reference value: 5.34 %); type: functional
HepG2 [19] = assay: Induction of apoptosis in human HepG2 cells assessed as fold change in caspase-3 level at GI50 incubated for 6 hrs by colorimetric assay relative to control; type: functional; procedure, shortened: as §1
Hep 3B2 = assay: Cytotoxicity against human Hep3B cells incubated for 96 hrs by MTT assay; type: functional
Procedure, shortened: (§2)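 Cells grown in DMEM with 10% FBS and 1% antibiotic at 37 °C, 5% CO2. Trypsinised, seeded at 3 × 10^4 cells per mL, treated over an eight-point titration for 96 h. MTT (0.5 mg mL−1) added for 4 h at 37 °C, formazan dissolved in DMSO, absorbance read at 570 nm. GI50 is the concentration halving the MTT signal versus untreated control. Ellipticine served as reference; n ≥ 3 repeats.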

HepG2 [20] = assay: Induction of apoptosis in human HepG2 cells assessed as fold change in caspase-3 level at 0.3 times GI50 incubated for 1 hr by colorimetric assay relative to control; type: functional; procedure, shortened: as §1
HepG2 [21] = assay: Cytotoxicity against human HepG2 cells incubated for 96 hrs by MTT assay; type: functional; procedure, shortened: as §2
HepG2 [22] = assay: Induction of apoptosis in human HepG2 cells assessed as fold change in caspase-3 level at 0.3 times GI50 incubated for 24 hrs by colorimetric assay relative to control; type: functional; procedure, shortened: as §1
HepG2 [23] = assay: Induction of apoptosis in human HepG2 cells assessed as fold change in caspase-3 level at 3 times GI50 incubated for 6 hrs by colorimetric assay relative to control; type: functional; procedure, shortened: as §1
HepG2 [24] = assay: Induction of apoptosis in human HepG2 cells assessed as fold change in caspase-3 level at 0.3 times GI50 incubated for 6 hrs by colorimetric assay relative to control; type: functional; procedure, shortened: as §1
[25] = Cytotoxicity against human Huh-7R cells incubated for 96 hrs by MTT assay; type: functional; procedure, shortened: as §2
HepG2 [26] = assay: Induction of apoptosis in human HepG2 cells assessed as necrotic cells at 3 times GI50 incubated for 24 hrs by Annexin V-FITC/PI staining based flow cytometry (reference value: 5.34 %); type: functional
HepG2 [27] = assay: Induction of apoptosis in human HepG2 cells assessed as fold change in caspase-3 level at GI50 incubated for 1 hr by colorimetric assay relative to control; type: functional; procedure, shortened: as §1
HepG2 [28] = assay: Induction of apoptosis in human HepG2 cells assessed as late apoptotic cells at GI50 incubated for 24 hrs by Annexin V-FITC/PI staining based flow cytometry (reference value: 3.06 %); type: functional
HepG2 [29] = assay: Induction of apoptosis in human HepG2 cells assessed as fold change in caspase-3 level at 3 times GI50 incubated for 24 hrs by colorimetric assay relative to control; type: functional; procedure, shortened: as §1
HepG2 [30] = assay: Induction of apoptosis in human HepG2 cells assessed as viable cells at GI50 incubated for 24 hrs by Annexin V-FITC/PI staining based flow cytometry (reference value: 88.62 %); type: functional
HepG2 [31] = assay: Induction of apoptosis in human HepG2 cells assessed as late apoptotic cells at 3 times GI50 incubated for 24 hrs by Annexin V-FITC/PI staining based flow cytometry (reference value: 3.06 %); type: functional
HepG2 [32] = assay: Induction of apoptosis in human HepG2 cells assessed as early apoptotic cells at 3 times GI50 incubated for 24 hrs by Annexin V-FITC/PI staining based flow cytometry (reference value: 2.98 %); type: functional
Huh-7 = assay: Cytotoxicity against human Huh-7 cells incubated for 96 hrs by MTT assay; type: functional; procedure, shortened: as §2

What does the source list for `CC[C@@]1(O)C(=O)OCc2c1cc1n(c2=O)Cc2cc3ccccc3nc2-1` [CAMPTOTHECIN]?
Activity (HepG2 [1]): 79.08%; Activity (HepG2 [2]): 14.78%; Activity (HepG2 [3]): 3.85%; Activity (HepG2 [4]): 2.3%; fold change (FC) (HepG2 [5]): 1.94; fold change (FC) (HepG2 [6]): 2.19; fold change (FC) (HepG2 [7]): 2.21

Which Activity (HepG2 [8]) does the source give for `COc1cc([C@H]2Oc3cc([C@H]4Oc5cc(O)cc(O)c5C(=O)[C@@H]4OC(=O)CNC(=O)[C@]45CC[C@@H](C)[C@H](C)[C@H]4C4=CC[C@@H]6[C@@]7(C)C[C@@H](OC(C)=O)[C@H](OC(C)=O)[C@@](C)(COC(C)=O)[C@@H]7[C@H](O)C[C@@]6(C)[C@]4(C)CC5)ccc3O[C@@H]2CO)ccc1O` here?
Its Activity is 84%.

What about the “fold change (FC)” value (HepG2 [9]) of the same compound?
Its value is 1.69.

What about the “fold change (FC)” value (HepG2 [10]) of the same compound?
The value was 1.86.

And the Activity (HepG2 [11])?
Its Activity is 60.41%.

What about the Activity (HepG2 [12]) of the same compound?
The Activity was 10.65%.

And the Activity (HepG2 [13])?
The Activity was 9.78%.

What about the Activity (HepG2 [14]) of the same compound?
The Activity was 27.07%.

And the Activity (HepG2 [15])?
The Activity was 26.72%.

What about the Activity (HepG2 [16]) of the same compound?
Its Activity is 61.09%.

What about the Activity (HepG2 [17]) of the same compound?
Its Activity is 11.8%.

And the Activity (HepG2 [18])?
Its Activity is 13.32%.

What about the “fold change (FC)” value (HepG2 [19]) of the same compound?
Its value is 1.09.

What about the GI50 (Hep 3B2) of the same compound?
The GI50 was 9.61 µM.

What about the “fold change (FC)” value (HepG2 [20]) of the same compound?
Its value is 0.59.

And the GI50 (HepG2 [21])?
The GI50 was 32.5 µM.

And the “fold change (FC)” value (HepG2 [22])?
The value was 1.62.

What about the “fold change (FC)” value (HepG2 [23]) of the same compound?
The value was 1.27.

What about the “fold change (FC)” value (HepG2 [24]) of the same compound?
The value was 0.76.

And the GI50 [25]?
The GI50 was 14.2 µM.

And the Activity (HepG2 [26])?
The Activity was 13.81%.

And the “fold change (FC)” value (HepG2 [27])?
Its value is 0.76.

What about the Activity (HepG2 [28]) of the same compound?
Its Activity is 4.92%.

What about the “fold change (FC)” value (HepG2 [29]) of the same compound?
Its value is 1.37.

And the Activity (HepG2 [30])?
The Activity was 71.11%.

What about the Activity (HepG2 [31]) of the same compound?
The Activity was 0.91%.

What about the Activity (HepG2 [32]) of the same compound?
Its Activity is 1.28%.

What about the GI50 (Huh-7) of the same compound?
Its GI50 is 13.8 µM.
